The source of these data is PMC5241585 (International Journal for Parasitology: Drugs and Drug …, 2016).

The conditions of data set [1]: cited from earlier work.
The subject of a further data set is P. berghei QIMR. Description: In vivo anti-Plasmodium efficacy in infected BALB/c mice. The conditions noted are these: for peripheral blood parasitemia compared to vehicle-only control mice: 25 mg/kg oral gavage twice daily for four days; for days after infection with significant reduction in parasitemia (P < 0.05): 25 mg/kg orally twice daily for four days. The procedure, abridged:
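Female BALB/c mice, 6–8 weeks old, six per group, infected i.p. with […] P. berghei QIMR-infected erythrocytes from a passage mouse. Oral gavage of 25 mg/kg test compound in DMSO/PBS (100 μL) twice daily for four days, starting 2 h p.i. with 4 h between doses. Chloroquine 10 mg/kg oral twice daily for three days. Giemsa thin smears read daily from day 4 (>800 erythrocytes per mouse).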

For data set [2] the following is noted: female BALB/c nude mice, oral 50 mg/kg; ref Yeo et al., 2007; cited from earlier work.
Another data set relates to P. falciparum 3D7. The experiment in a line: P. falciparum 3D7 3H-hypoxanthine incorporation growth inhibition assay. The format is cell-based. To be noted: Plasmodium falciparum, 3D7, 48 h, read-out: P. falciparum 3D7 IC50.
A further data set relates to S. mansoni adult worms. Description: Adult worm pair stability and egg laying in culture. The format is cell-based, Schistosoma mansoni. Summed up: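 S. mansoni adult worm pairs kept in culture with test compound at 10 μM. Pairing and egg laying expressed as mean % of DMSO control (set to 100%). Praziquantel (10 μM) served as control. Run in triplicate on two separate occasions.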

The test system of data set [3] is human Neonatal Foreskin Fibroblast (NFF) cells. To be noted: read-out: NFF IC50; previously published; ref Engel et al., 2015; cited from earlier work.
In a further data set the test system is P. knowlesi A1H.1. Description: P. knowlesi A1H.1 3H-hypoxanthine incorporation growth inhibition assay. Type of data set: cell-based. To be noted: Plasmodium knowlesi, 48 h, read-out: P. knowlesi A1H.1 IC50.
The subject of data set [4] is free L. donovani promastigotes. The experiment in a line: Resazurin reduction assay, L. donovani promastigotes. Type of data set: cell-based, Leishmania donovani. The conditions noted are these: for inhibition at 20 µM: Leishmania donovani, read-out: inhibition of free L. donovani promastigotes.
The next data set has as its system Plasmodium parasites. The experiment in a line: Ratios derived from Table 1 IC50 values. Type of data set: cell-based.
The subject of data set [5] is Human Embryonic Kidney (HEK 293) cells. To be noted: read-out: HEK 293 IC50; previously published; ref Engel et al., 2015; cited from earlier work.
The nature of data set [6]: Oral pharmacokinetics in mice. To be noted: mice dosed orally with 50 mg/kg; ref Yeo et al., 2007.
A short description of data set [7]: Oral pharmacokinetics in humans. The format is in vivo.
The mark [8] stands for this setting: humans, 200–600 mg oral vorinostat, ref Kavanaugh et al., 2010.
[9] abbreviates: humans, 15–80 mg oral panobinostat, ref Prince et al., 2009.

Where two headings read alike, the source gives them in different places. Marks after values point to notes of the source that are not given here.

With `O=C(CCCCCCC(=O)Nc1ccccc1)NO` [Vorinostat], in data set [1] (setting [8]), the “AUC0−∞” value was 1698 ng⋅h/mL and the Cmax (as a rule, the peak of the concentration-time curve) was 658 ng/mL. In the data set with P. berghei QIMR, the “peripheral blood parasitemia compared to vehicle-only control mice” value was “significant reduction” and the “days after infection with significant reduction in parasitemia (P < 0.05)” value lay within 4 to 7 days. In addition, the “AUC0−∞” value in data set [2] is recorded as 619 ng⋅h/mL.

Take `C/C=C1\NC(=O)[C@H]2CSSCC/C=C/[C@H](CC(=O)N[C@H](C(C)C)C(=O)N2)OC(=O)[C@H](C(C)C)NC1=O` [Romidepsin]: the IC50 (usually the point on the concentration scale where inhibition reaches its midpoint) is 140 nM in the data set on P. falciparum 3D7, 1 nM in [3], 210 nM with P. knowlesi A1H.1 and under 5 nM in data set [5]. Further, the “inhibition of adult worm pairing” value in the data set on S. mansoni adult worms (10 μM) is “completely inhibited”. Moreover, the “inhibition of egg production” value in the data set with S. mansoni adult worms (10 μM) is “completely inhibited”. In addition, in data set [4] (20 μM), the “inhibition of free L. donovani promastigotes” value is recorded as “no growth inhibition”. In addition, the “selectivity for the parasite over NFF or HEK 293 cells” value in the data set on Plasmodium parasites (P. knowlesi vs human cells, in abstract) is reported as “not selective”.

Consider `CCN(CC)CCCC(C)Nc1ccnc2cc(Cl)ccc12` (stereo not drawn) [Chloroquine], for which the IC50 was 10 nM in the data set on P. falciparum 3D7, 48900 nM in [3] and 10 nM in the data set with P. knowlesi A1H.1. Moreover, the peripheral blood parasitemia result in the data set on P. berghei QIMR (10 mg/kg orally twice daily beginning 2 h p.i., data not shown) was “did not develop detectable peripheral blood parasitemia”.

Consider `Cc1[nH]c2ccccc2c1CCNCc1ccc(/C=C/C(=O)NO)cc1` [Panobinostat], for which the “half-life longer than vorinostat” value in data set [6] was over 2 fold. For the same compound, the IC50 in the data set on P. falciparum 3D7 is 4 nM; in data set [3], 70 nM; in the data set on P. knowlesi A1H.1, 9 nM; in data set [5], 180 nM. Moreover, the inhibition (in general, the percentage by which the read-out fell short of the control) at 10 µM in the data set with S. mansoni adult worms (Schistosoma mansoni, read-out: inhibition of adult worm pairing) is 30 to 40%; in the data set with S. mansoni adult worms (Schistosoma mansoni, read-out: inhibition of egg production) it was about 50%. Moreover, the inhibition at 20 µM in data set [4] lay within 20 to 35%. For the same compound, the “adverse effects in humans” value in [1] (20 mg oral dose, ref FARYDAK product sheet (Novartis)) is on record as “adverse effects are commonly reported”. The “AUC0−∞” value in data set [1] (setting [9]) is listed as 183–373 ng⋅h/mL. Besides, the Cmax in data set [1] (setting [9]) is 23 to 71 ng/mL; in [7] (human, in vivo, po, 20 mg), about 70 nM. Moreover, the t1/2 in data set [1] (setting [9]) is listed as 16–30 ^d h. Besides, the “mean Cmax” value in [1] (humans, single oral dose 20 mg, ref European Medicines Agency, 2015) is recorded as 24.3 (±12) ng/mL. In addition, the “peripheral blood parasitemia compared to vehicle-only control mice” value in the data set on P. berghei QIMR is given as “significant reduction”. Further, the “reduction in mean peripheral parasitemia compared to vehicle-only control” value in the data set on P. berghei QIMR (25 mg/kg oral gavage twice daily, days 4-10) was 2–3 fold. Further, the “survival compared to vehicle control group” value in the data set with P. berghei QIMR (25 mg/kg oral gavage twice daily, p = 0.0013) was “significantly improved”. The “days after infection with significant reduction in parasitemia (P < 0.05)” value in the data set on P. berghei QIMR was 4 to 10 days. For the same compound, the “greater inhibitory potency against Plasmodium parasites in vitro than vorinostat” value with Plasmodium parasites (from Table 1 IC50 values) is given as 40–60 fold. Also, the “half-life in humans compared to mice” value in [7] (from Table 2 values) is reported as 6–10 fold. For the same compound, the “oral bioavailability (F%) in humans compared to mice” value in data set [7] (from Table 2 values) is “approximately five”.

In the case of `O=C(/C=C/c1cccc(S(=O)(=O)Nc2ccccc2)c1)NO` [Belinostat], the IC50 with P. falciparum 3D7 was 170 nM; in [3], 2370 nM; in the data set with P. knowlesi A1H.1 it was 190 nM; in data set [5], 1420 nM. The inhibition at 20 µM in data set [4] lay within 20 to 35%.

In the case of `O=C(C1CCCCC1)N1CC(=O)N2CCc3ccccc3C2C1` (stereo not drawn) [praziquantel], in the data set on S. mansoni adult worms (10 μM), the “effect on adult worms” value is “induced the death of adult worms”. Further, the viability (as a rule, a read-out of living cells in per cent, often relative to untreated cells) at 10 µM with S. mansoni adult worms (Schistosoma mansoni, read-out: adult worm viability) turned out to be 10%.
